Laboratory results from ChEMBL document CHEMBL2069297, “Inhibition of galactosyltransferases by a novel class of donor analogues” (J Med Chem, 2012).
Calls of active or inactive are those of the source. The calls are words filed in the database; no cut-off is given here.

Legend:
[1] = Inhibition of Neisseria meningitidis alpha-1,4-GalT after 15 mins by Dixon plot analysis
Procedure, shortened: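 Radiochemical transfer assay with DTT-activated N. meningitidis LgtC (0.010 ng): UDP-Gal 0.57 μM plus UDP-[3H]-Gal, Lacβ-O(CH2)8CO2Me 2 mM, DTT 1.7 mM, inhibitor 0–12.5 μM, in A/B buffer pH 7. Incubated 15 min at 37 °C, stopped with water.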

[2] = molecular target: N-acetyllactosaminide alpha-1,3-galactosyltransferase (Bos taurus, UniProt P14769); assay: Inhibition of alpha-1,3-GalT in bovine after 15 mins by Dixon plot analysis
Procedure, shortened: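 Bovine α-1,3-GalT (1.3 μg) in A/B buffer pH 7 with UDP-Gal 76 μM plus UDP-[3H]-Gal, Lacβ-O(CH2)8CO2Me 500 μM, and inhibitor 0–62.5 μM. Incubated 15 min at 37 °C, stopped with water; radiolabeled galactose transfer measured.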

[3] = Inhibition of human GTB after 15 mins by Dixon plot analysis
Procedure, shortened: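 Radiochemical assay on human GTB (0.049 ng): UDP-Gal 26 μM with UDP-[3H]-Gal, Fucα1,2Galβ-O(CH2)7CH3 acceptor 500 μM, inhibitor 0–62.5 μM, in A/B buffer pH 7. Incubated 15 min at 37 °C, then quenched with water.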

[4] = molecular target: T1, Beta-1,4-galactosyltransferase 1 (Bos taurus) (UniProt P08037); assay: Ratio of Km for the compound to Km for UDP-Gal in bovine beta-1,4-GalT
T1 sequence (whole entry): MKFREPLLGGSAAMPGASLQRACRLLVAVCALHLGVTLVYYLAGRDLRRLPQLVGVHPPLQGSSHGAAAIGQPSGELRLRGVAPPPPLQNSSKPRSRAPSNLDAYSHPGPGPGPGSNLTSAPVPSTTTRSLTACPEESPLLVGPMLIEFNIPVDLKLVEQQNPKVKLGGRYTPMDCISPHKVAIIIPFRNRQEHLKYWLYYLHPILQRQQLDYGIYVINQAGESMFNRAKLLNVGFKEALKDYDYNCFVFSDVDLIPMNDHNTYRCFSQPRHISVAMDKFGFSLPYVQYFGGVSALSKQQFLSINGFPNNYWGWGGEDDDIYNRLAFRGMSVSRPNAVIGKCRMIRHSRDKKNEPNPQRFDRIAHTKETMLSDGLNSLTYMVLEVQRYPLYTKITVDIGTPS

[5] = Binding affinity to Neisseria meningitidis alpha-1,4-GalT after 15 mins by competitive binding assay
Neisseria meningitidis [6] = assay: Binding affinity to Neisseria meningitidis alpha-1,4-GalT after 10 mins by fluorescence quenching assay
Procedure, shortened: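 Titration of the fluorescent donor analogue (200 nM final) with LgtC protein stock diluted 1/5 to 1/640 (eight dilutions) in A/B buffer (50 mM MOPS pH 7.0, 20 mM MnCl2, 1 mg/mL BSA). Emission read after 10 min at 37 °C (excitation 350 nm, emission 430 nm) and plotted against enzyme dilution. Run in triplicate.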

Neisseria meningitidis [7] = assay: Binding affinity to Neisseria meningitidis alpha-1,4-GalT by fluorescence quenching assay in presence of unlabeled UDP-Gal and UDP
[8] = Drug uptake in human HL60 cell endoplasmic reticulum at 100 uM after 24 hrs by confocal fluorescence microscopy; type: ADME, cell-based; conditions: hl-60, 24 h
Procedure, shortened: (§1)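 HL-60 cells were grown in RPMI 1640 with 16.7% (v/v) heat-inactivated FCS, L-glutamine and PenStrep. They were seeded at 10^6 cells/mL onto a glass coverslip and kept 24 h at 37 °C, 5% CO2 with the sodium-salt analogue at 100 μM. The coverslip was washed with medium to remove extracellular fluorophore. The compound's intrinsic blue fluorescence (λem 434 nm) was imaged by confocal microscopy at 364 nm.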

[9] = Drug uptake in human HL60 cell golgi apparatus at 100 uM after 24 hrs by confocal fluorescence microscopy; type: ADME, cell-based; conditions: hl-60, 24 h; procedure, shortened: as §1

N-acetyllactosaminide alpha-1,3-galactosyltransferase, sequence (P14769 whole entry): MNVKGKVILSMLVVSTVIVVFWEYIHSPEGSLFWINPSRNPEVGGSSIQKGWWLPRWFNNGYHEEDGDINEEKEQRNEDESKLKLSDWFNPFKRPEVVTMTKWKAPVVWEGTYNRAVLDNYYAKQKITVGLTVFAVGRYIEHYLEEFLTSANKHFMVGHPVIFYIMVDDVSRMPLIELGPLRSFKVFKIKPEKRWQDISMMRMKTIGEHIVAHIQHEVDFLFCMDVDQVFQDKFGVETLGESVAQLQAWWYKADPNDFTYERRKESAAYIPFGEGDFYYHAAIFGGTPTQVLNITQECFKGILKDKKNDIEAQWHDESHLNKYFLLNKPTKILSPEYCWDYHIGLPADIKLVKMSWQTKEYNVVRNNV

| Ki [1] [µM] | Ki [2] [µM] | Ki [3] [µM] | Ratio [4] | SMILES | also measured |
| --- | --- | --- | --- | --- | --- |
| 6 | 76 | 48 | 6 | O=c1[nH]c(=O)n([C@@H]2O[C@H](COP(=O)(O)OP(=O)(O)O[C@H]3O[C@H](CO)[C@H](O)[C@H](O)[C@H]3O)[C@@H](O)[C@H]2O)cc1-c1ccccc1 |  |
|  |  |  |  | O=c1ccn([C@@H]2O[C@H](COP(=O)(O)OP(=O)(O)O)[C@@H](O)[C@H]2O)c(=O)[nH]1 [URIDINE_DIPHOSPHATE] | IC50 [5]: 46 µM |
|  |  |  | 2 | O=Cc1ccc(-c2cn([C@@H]3O[C@H](COP(=O)(O)OP(=O)(O)O[C@H]4O[C@H](CO)[C@H](O)[C@H](O)[C@H]4O)[C@@H](O)[C@H]3O)c(=O)[nH]c2=O)s1 [listing 1 of 2 here] |  |
|  |  |  |  | O=Cc1ccc(-c2cn([C@@H]3O[C@H](COP(=O)(O)OP(=O)(O)CC[C@H]4O[C@H](CO)[C@H](O)[C@H](O)[C@H]4O)[C@@H](O)[C@H]3O)c(=O)[nH]c2=O)s1 [listing 2 of 2 here] | Activity (Neisseria meningitidis [6]): Dose-dependent effect; Activity (Neisseria meningitidis [7]): inactive |
|  |  |  | 3.3 | COc1ccc(-c2cn([C@@H]3O[C@H](COP(=O)(O)OP(=O)(O)O[C@H]4O[C@H](CO)[C@H](O)[C@H](O)[C@H]4O)[C@@H](O)[C@H]3O)c(=O)[nH]c2=O)cc1 |  |
|  |  |  |  | O=Cc1ccc(-c2cn([C@@H]3O[C@H](COP(=O)([O-])OP(=O)([O-])O[C@H]4O[C@H](CO)[C@H](O)[C@H](O)[C@H]4O)[C@@H](O)[C@H]3O)c(=O)[nH]c2=O)s1.[Na+].[Na+] | Drug uptake [8]: Active; Drug uptake [9]: Active |
|  |  |  |  | O=Cc1ccc(-c2cn([C@@H]3O[C@H](COP(=O)([O-])OP(=O)([O-])CC[C@H]4O[C@H](CO)[C@H](O)[C@H](O)[C@H]4O)[C@@H](O)[C@H]3O)c(=O)[nH]c2=O)s1.[Na+].[Na+] | Drug uptake [8]: Active; Drug uptake [9]: Active |
| 1.9 | 90 | 33 | 2 | O=c1[nH]c(=O)n([C@@H]2O[C@H](COP(=O)(O)OP(=O)(O)O[C@H]3O[C@H](CO)[C@H](O)[C@H](O)[C@H]3O)[C@@H](O)[C@H]2O)cc1-c1ccco1 |  |
| 0.45 |  | 2.4 |  | O=Cc1ccc(-c2cn([C@@H]3O[C@H](COP(=O)(O)OP(=O)(O)O[C@H]4O[C@H](CO)[C@H](O)[C@H](O)[C@H]4O)[C@@H](O)[C@H]3O)c(=O)[nH]c2=O)s1 [listing 2 of 2 here] |  |

| SMILES | Ki [1] [µM] | Ki [2] [µM] | Ki [3] [µM] | Ratio [4] | also measured |
| --- | --- | --- | --- | --- | --- |
| O=Cc1ccc(-c2cn([C@@H]3O[C@H](COP(=O)(O)OP(=O)(O)CC[C@H]4O[C@H](CO)[C@H](O)[C@H](O)[C@H]4O)[C@@H](O)[C@H]3O)c(=O)[nH]c2=O)s1 [listing 1 of 2 here] | 1.7 | 18 | 3.8 |  |  |
